The text below walks through data of ChEMBL document CHEMBL1275526, “Differential azole antifungal efficacies contrasted using a Saccharomyces cerevisiae strain humanized for sterol 14 alpha-demethylase at the homologous locus” (2008).

Common to all, as to assay type: functional
The test system of assay [1] is Saccharomyces cerevisiae. In words: Antifungal activity against Saccharomyces cerevisiae BY4741 harboring human CYP51 by broth microdilution method. The gist of the method:
(§1)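 Adapted CLSI M-27A broth microdilution for S. cerevisiae, run in triplicate. Overnight cultures were diluted in YM, pH 7.0, to 2.5 x 10^3 cells/ml, with drug diluted in YM over 0 to 16 or 0 to 128 µg/ml depending on azole. Plates were incubated 48 h at 30°C. MIC was the concentration giving 80% growth inhibition.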

In assay [2] the test system is Saccharomyces cerevisiae. The assay can be described thus: Antifungal activity against Saccharomyces cerevisiae BY4741 harboring human CYP51 assessed as growth rate at 1 ug/ml (reference value: 0.157%). Particulars: at 1 µg/mL.
The test system of assay [3] is Saccharomyces cerevisiae. The assay can be described thus: Antifungal activity against wild-type Saccharomyces cerevisiae BY4741 by broth microdilution method. The method in brief:
as §1
Background: Dilution methods test growth across graded concentrations, often in twofold steps.

Assay [4] deals with Saccharomyces cerevisiae. In words: Antifungal activity against Saccharomyces cerevisiae BY4741 assessed as growth rate at 1 ug/ml (reference value: 0.144%).
The test system of assay [5] is Saccharomyces cerevisiae. In words: Antifungal activity against Saccharomyces cerevisiae BY4741 assessed as growth rate at 0.5 ug/ml (reference value: 0.144%).
Assay [6] has as its system Saccharomyces cerevisiae. The assay can be described thus: Antifungal activity against Saccharomyces cerevisiae BY4741 harboring human CYP51 assessed as growth rate at 0.5 ug/ml (reference value: 0.157%). The settings on record: at 0.5 µg/mL.
For assay [7], the system named is Saccharomyces cerevisiae. In words: Antifungal activity against Saccharomyces cerevisiae BY4741 assessed as growth rate at 2 ug/ml (reference value: 0.144%).
The subject of assay [8] is Saccharomyces cerevisiae. The assay can be described thus: Antifungal activity against Saccharomyces cerevisiae BY4741 harboring human CYP51 assessed as growth rate at 2 ug/ml (reference value: 0.157%). Particulars: at 2 µg/mL.
For assay [9], the system named is Saccharomyces cerevisiae. The assay can be described thus: Antifungal activity against Saccharomyces cerevisiae BY4741 assessed as growth rate at 8 ug/ml (reference value: 0.144%).
Assay [10] has as its system Saccharomyces cerevisiae. The assay can be described thus: Antifungal activity against Saccharomyces cerevisiae BY4741 harboring human CYP51 assessed as accumulation of ergosterol at 4 ug/ml (reference value: 54+/- 0.82 %).
Assay [11] deals with Saccharomyces cerevisiae. In words: Antifungal activity against Saccharomyces cerevisiae BY4741 harboring human CYP51 assessed as accumulation of 14-alpha-methylergosta-8,24(28)-dien-3beta-6alpha-diol at 4 ug/ml.
Assay [12] deals with Saccharomyces cerevisiae. The assay can be described thus: Antifungal activity against Saccharomyces cerevisiae BY4741 harboring human CYP51 assessed as growth rate at 8 ug/ml (reference value: 0.157%). Particulars: at 8 µg/mL.
Assay [13] deals with Saccharomyces cerevisiae. In words: Antifungal activity against Saccharomyces cerevisiae BY4741 harboring human CYP51 assessed as growth rate at 4 ug/ml (reference value: 0.157%). Particulars: at 4 µg/mL.
The test system of assay [14] is Saccharomyces cerevisiae. In words: Antifungal activity against wild-type Saccharomyces cerevisiae BY4741 assessed as accumulation of 14-alpha-methylergosta-8,24(28)-dien-3beta-6alpha-diol at 4 ug/ml.
For assay [15], the system named is Saccharomyces cerevisiae. In words: Antifungal activity against Saccharomyces cerevisiae BY4741 harboring human CYP51 assessed as accumulation of lanosterol at 4 ug/ml (reference value: 23+/- 1.08 %).
The subject of assay [16] is Saccharomyces cerevisiae. In words: Antifungal activity against wild-type Saccharomyces cerevisiae BY4741 assessed as accumulation of ergosterol at 4 ug/ml (reference value: 57+/- 1.00 %).
Assay [17] relates to Saccharomyces cerevisiae. The assay can be described thus: Antifungal activity against Saccharomyces cerevisiae BY4741 assessed as growth rate at 4 ug/ml (reference value: 0.144%).
Assay [18] has as its system Saccharomyces cerevisiae. The assay can be described thus: Antifungal activity against wild-type Saccharomyces cerevisiae BY4741 assessed as accumulation of lanosterol at 4 ug/ml (reference value: 17+/- 1.22 %).
For assay [19], the system named is Saccharomyces cerevisiae. In words: Antifungal activity against wild-type Saccharomyces cerevisiae BY4741 assessed as accumulation of 14-alpha-methylergosta-8,24(28)-dien-3beta-6alpha-diol at 8 ug/ml.
Assay [20] has as its system Saccharomyces cerevisiae. The assay can be described thus: Antifungal activity against Saccharomyces cerevisiae BY4741 harboring human CYP51 assessed as accumulation of ergosterol at 8 ug/ml (reference value: 54+/- 0.82 %).
Assay [21] has as its system Saccharomyces cerevisiae. In words: Antifungal activity against wild-type Saccharomyces cerevisiae BY4741 assessed as accumulation of lanosterol at 8 ug/ml (reference value: 17+/- 1.22 %).
Assay [22] concerns Saccharomyces cerevisiae. In words: Antifungal activity against Saccharomyces cerevisiae BY4741 harboring human CYP51 assessed as growth rate at 16 ug/ml (reference value: 0.157%). Particulars: at 16 µg/mL.
Assay [23] concerns Saccharomyces cerevisiae. The assay can be described thus: Antifungal activity against Saccharomyces cerevisiae BY4741 assessed as growth rate at 16 ug/ml (reference value: 0.144%).
The test system of assay [24] is Saccharomyces cerevisiae. In words: Antifungal activity against wild-type Saccharomyces cerevisiae BY4741 assessed as accumulation of ergosterol at 8 ug/ml (reference value: 57+/- 1.00 %).
Assay [25] deals with Saccharomyces cerevisiae. The assay can be described thus: Antifungal activity against Saccharomyces cerevisiae BY4741 harboring human CYP51 assessed as accumulation of 14-alpha-methylergosta-8,24(28)-dien-3beta-6alpha-diol at 8 ug/ml.
Assay [26] has as its system Saccharomyces cerevisiae. The assay can be described thus: Antifungal activity against wild-type Saccharomyces cerevisiae BY4741 assessed as accumulation of 14-alpha-methylergosta-8,24(28)-dien-3beta-6alpha-diol at 0.25 ug/ml.
The subject of assay [27] is Saccharomyces cerevisiae. In words: Antifungal activity against Saccharomyces cerevisiae BY4741 assessed as growth rate at 0.25 ug/ml (reference value: 0.144%).
For assay [28], the system named is Saccharomyces cerevisiae. In words: Antifungal activity against Saccharomyces cerevisiae BY4741 assessed as growth rate at 0.125 ug/ml (reference value: 0.144%).
Assay [29] concerns Saccharomyces cerevisiae. In words: Antifungal activity against Saccharomyces cerevisiae BY4741 harboring human CYP51 assessed as accumulation of lanosterol at 0.25 ug/ml (reference value: 23+/- 1.08 %).
Assay [30] has as its system Saccharomyces cerevisiae. The assay can be described thus: Antifungal activity against wild-type Saccharomyces cerevisiae BY4741 assessed as accumulation of ergosterol at 0.25 ug/ml (reference value: 57+/- 1.00 %).
Assay [31] concerns Saccharomyces cerevisiae. The assay can be described thus: Antifungal activity against Saccharomyces cerevisiae BY4741 harboring human CYP51 assessed as accumulation of 14-alpha-methylergosta-8,24(28)-dien-3beta-6alpha-diol at 0.25 ug/ml.
Assay [32] has as its system Saccharomyces cerevisiae. In words: Antifungal activity against Saccharomyces cerevisiae BY4741 harboring human CYP51 assessed as growth rate at 0.25 ug/ml (reference value: 0.157%). Particulars: at 0.25 µg/mL.
For assay [33], the system named is Saccharomyces cerevisiae. In words: Antifungal activity against Saccharomyces cerevisiae BY4741 harboring human CYP51 assessed as growth rate at 0.125 ug/ml (reference value: 0.157%). The settings on record: at 0.125 µg/mL.
Assay [34] concerns Saccharomyces cerevisiae. In words: Antifungal activity against Saccharomyces cerevisiae BY4741 harboring human CYP51 assessed as accumulation of ergosterol at 0.25 ug/ml (reference value: 54+/- 0.82 %).
The subject of assay [35] is Saccharomyces cerevisiae. In words: Antifungal activity against wild-type Saccharomyces cerevisiae BY4741 assessed as accumulation of lanosterol at 0.25 ug/ml (reference value: 17+/- 1.22 %).
Assay [36] concerns Saccharomyces cerevisiae. In words: Antifungal activity against Saccharomyces cerevisiae BY4741 harboring human CYP51 assessed as accumulation of lanosterol at 16 ug/ml (reference value: 23+/- 1.08 %).
The test system of assay [37] is Saccharomyces cerevisiae. The assay can be described thus: Antifungal activity against wild-type Saccharomyces cerevisiae BY4741 assessed as accumulation of 14-alpha-methylergosta-8,24(28)-dien-3beta-6alpha-diol at 16 ug/ml.
Assay [38] deals with Saccharomyces cerevisiae. The assay can be described thus: Antifungal activity against Saccharomyces cerevisiae BY4741 harboring human CYP51 assessed as accumulation of ergosterol at 16 ug/ml (reference value: 54+/- 0.82 %).
Assay [39] deals with Saccharomyces cerevisiae. The assay can be described thus: Antifungal activity against wild-type Saccharomyces cerevisiae BY4741 assessed as accumulation of lanosterol at 16 ug/ml (reference value: 17+/- 1.22 %).
The subject of assay [40] is Saccharomyces cerevisiae. In words: Antifungal activity against Saccharomyces cerevisiae BY4741 harboring human CYP51 assessed as accumulation of 14-alpha-methylergosta-8,24(28)-dien-3beta-6alpha-diol at 16 ug/ml.

Values after ≈ are worked out from the molar mass of the structure shown.

One may read the MIC as the lowest concentration that inhibits growth of the organism. Low values mean greater potency, high ones weaker potency. For the compound `Clc1ccc(COC(Cn2ccnc2)c2ccc(Cl)cc2Cl)cc1` (stereo not drawn) [ECONAZOLE], the MIC in [1] and in assay [3] was 8 µg/mL (≈ 21 µM) throughout. Moreover, the values for the Activity in assay [2] and in [4] were 0.157% and 0.084%, respectively.

Turning to `Clc1ccc(COC(Cn2ccnc2)c2ccc(Cl)cc2Cl)c(Cl)c1` (stereo not drawn) [MICONAZOLE], the Activity in assay [5] stood at 0.024%; in assay [6], 0.174%; in assay [2] it was 0.141%; in assay [4], 0.034%; in assay [7] it was 0.023%; in assay [8] it was 0.167%. Besides, the MIC in [1] and in assay [3] was 8 µg/mL (≈ 19.2 µM) throughout.

Take `CC(=O)N1CCN(c2ccc(OCC3COC(Cn4ccnc4)(c4ccc(Cl)cc4Cl)O3)cc2)CC1` (stereo not drawn) [KETOCONAZOLE]: the Activity is 0.039% in assay [9]; 51% in assay [10]; 7% in assay [11]; 0.119% in [12]; 0.204% in [13]; 19% in [14]. Besides, the Activity in assay [15] was 27%; in assay [7] it was 0.088%; in [16] it was 12%; in [17], 0.06%; in [18], 35%; in assay [8] it was 0.188%. The figures for the MIC in assay [1] and in assay [3] were 8 µg/mL (≈ 15.1 µM) and 1 µg/mL (≈ 1.88 µM), respectively.

Consider `CCC(C)n1ncn(-c2ccc(N3CCN(c4ccc(OCC5COC(Cn6cncn6)(c6ccc(Cl)cc6Cl)O5)cc4)CC3)cc2)c1=O` (stereo not drawn) [ITRACONAZOLE], for which the Activity was 0.042% in assay [5]; 0.036% in assay [9]; 0.166% in assay [6]; 0.164% in assay [12]; 24% in assay [19]; 52% in assay [20]. For the same compound, the Activity in [13] is 0.136%; in [2], 0.176%; in assay [4], 0.042%; in assay [21], 42%; in [7], 0.044%; in assay [22], 0.136%. In addition, the Activity in assay [23] is listed as 0.035%; in assay [24] it was 6%; in assay [17], 0.039%; in assay [25], 5%; in assay [8], 0.17%. Further, the MIC in [1] is more than 128 µg/mL; in [3] it was 1 µg/mL (≈ 1.42 µM).

`C[C@@H](c1ncncc1F)[C@](O)(Cn1cncn1)c1ccc(F)cc1F` [VORICONAZOLE]: the Activity in assay [5] worked out at 0.046%; in assay [9], 0.043%; in assay [6] it was 0.153%; in assay [12] it was 0.168%; in [26], 24%; in assay [13], 0.154%. Besides, the Activity in [2] stood at 0.156%; in assay [4], 0.039%; in assay [27], 0.046%; in assay [28], 0.057%; in [7], 0.051%; in assay [22] it was 0.159%. In addition, the Activity in assay [29] is reported as 27%; in assay [30], 10%; in assay [23] it was 0.039%; in assay [31] it was 4%; in [32] it was 0.159%; in assay [33] it was 0.157%. Further, the Activity amounted to 49% in assay [34], 0.043% in [17], 35% in [35] and 0.154% in assay [8]. Moreover, the MIC in assay [1] is more than 128 µg/mL; in [3], 0.125 µg/mL (≈ 0.358 µM).

On to `Clc1ccccc1C(c1ccccc1)(c1ccccc1)n1ccnc1` [CLOTRIMAZOLE], for which the Activity in assay [5] amounted to 0.11%; in assay [6], 0.162%; in assay [2], 0.173%; in assay [4] it was 0.123%; in assay [7], 0.088%; in assay [8], 0.169%. The MIC in [1] and in assay [3] was 8 µg/mL (≈ 23.2 µM) throughout.

In the case of `OC(Cn1cncn1)(Cn1cncn1)c1ccc(F)cc1F` [FLUCONAZOLE], the Activity is 0.036% in assay [9]; 0.16% in assay [12]; 24% in [36]; 29% in [37]; 0.171% in assay [22]; 0.03% in assay [23]. Further, the Activity was determined as 46% in assay [38], 42% in assay [39] and 6% in [40]. Further, the MIC in [1] is more than 128 µg/mL; in [3], 8 µg/mL (≈ 26.1 µM).
